Results from ChEMBL document CHEMBL3124769, “Synthesis and antitumor activities of novel dipeptide derivatives derived from dehydroabietic acid” (Bioorg Med Chem Lett, 2014).
Active and inactive are the calls of the source. No cut-off for these calls is given here.

Tests used:
[1] = tested on: NCI-H460; assay: Cytotoxicity against human NCI-H460 cells after 48 hrs by MTT assay; assay type: functional, cell-based; conditions: NCI-H460, 48 h
Summary of the method: (§1)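 Cells from the six lines were plated and left to adhere for 24 h. They were then exposed to compounds at 100 to 0.01 µM for 48 h. After that the medium was replaced with complete medium and viability was read by MTT. IC50 came from the concentration series, and each experiment was done three times.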

[2] = tested on: HeLa; assay: Cytotoxicity against human HeLa cells after 48 hrs by MTT assay; assay type: functional, cell-based; summary of the method: as §1
[3] = tested on: HCT-116; assay: Cytotoxicity against human HCT116 cells after 48 hrs by MTT assay; assay type: functional, cell-based; conditions: HCT-116, 48 h; summary of the method: as §1
[4] = tested on: SK-OV-3; assay: Cytotoxicity against human SKOV3 cells after 48 hrs by MTT assay; assay type: functional, cell-based; conditions: SK-OV-3, 48 h; summary of the method: as §1
[5] = Cytotoxicity against human Bel7404 cells after 48 hrs by MTT assay; assay type: functional, cell-based; conditions: BEL-7404, 48 h; summary of the method: as §1
[6] = tested on: HepG2; assay: Cytotoxicity against human HepG2 cells after 48 hrs by MTT assay; assay type: functional, cell-based; conditions: HepG2, 48 h; summary of the method: as §1
[7] = tested on: HeLa; assay: Induction of apoptosis in human HeLa cells assessed as early apoptotic cells at 5 uM after 12 hrs using annexin V/propidium iodide staining by flow cytometry (reference value: 3.8%); assay type: functional
Summary of the method: (§2)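 HeLa cells were treated at 5 or 10 µM for 12 h, with untreated cells run alongside for 12 h. Cells were washed in cold PBS and resuspended in binding buffer. They were stained with Annexin V-FITC, then PI, for 20 min in the dark and run on a flow cytometer. Quadrants: Q2 necrotic/late apoptotic, Q3 normal, Q4 early apoptotic. Apoptosis ratio = early + late.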

[8] = tested on: HeLa; assay: Induction of apoptosis in human HeLa cells assessed as necrotic cells at 5 uM after 12 hrs using annexin V/propidium iodide staining by flow cytometry (reference value: 2.1%); assay type: functional; summary of the method: as §2
[9] = tested on: HeLa; assay: Induction of apoptosis in human HeLa cells assessed as apoptotic ratio at 5 uM after 12 hrs using annexin V/propidium iodide staining by flow cytometry (reference value: 2.3%); assay type: functional; summary of the method: as §2
[10] = tested on: HeLa; assay: Induction of apoptosis in human HeLa cells assessed as necrotic cells at 10 uM after 12 hrs using annexin V/propidium iodide staining by flow cytometry (reference value: 2.1%); assay type: functional; summary of the method: as §2
[11] = tested on: HeLa; assay: Induction of apoptosis in human HeLa cells assessed as release of ROS at 5 to 10 uM after 12 hrs by fluorescence microscopic analysis; assay type: functional, cell-based
Summary of the method: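 HeLa cells were given 5 or 10 µM for 12 h, with an untreated control handled the same way. Intracellular ROS was visualized by fluorescence microscopy using the probe 2,7-dichlorofluorescein diacetate.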

[12] = tested on: HeLa; assay: Induction of apoptosis in human HeLa cells assessed as change in mitochondrial membrane potential at 10 uM after 12 to 24 hrs by JC-1 staining; assay type: functional, cell-based
Summary of the method: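 HeLa cells were exposed at 10 µM for 12 and 24 h, with an untreated 24 h control, then stained with JC-1. Monomers were excited at 514 nm (read 515–545 nm, green) and aggregates at 585 nm (read 570–600 nm, red). Depolarization was taken as a rise in the green/red intensity ratio.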

[13] = tested on: HeLa; assay: Induction of apoptosis in human HeLa cells after 12 hrs using annexin V/propidium iodide staining by flow cytometry; assay type: functional, cell-based; summary of the method: as §2
[14] = tested on: HeLa; assay: Induction of apoptosis in human HeLa cells at 10 uM after 12 to 24 hrs by acridine orange/ethidium bromide staining; assay type: functional, cell-based
Summary of the method: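 HeLa cells were seeded at 5×10⁴ cells/mL on coverslips and fed fresh medium with 10% FBS. They were treated at 10 µM for 12 and 24 h, with an untreated 24 h control. Coverslips were inverted onto AO/EB stain and examined by fluorescence microscopy. Scoring: green = live, green-yellow = early apoptotic, orange = late apoptotic/necrotic.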

[15] = tested on: HeLa; assay: Induction of apoptosis in human HeLa cells assessed as apoptotic morphology at 10 uM after 12 to 24 hrs by Hoechst 33258 staining; assay type: functional, cell-based
Summary of the method: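 HeLa cells on coverslips were treated at 10 µM for 12 and 24 h, with an untreated 24 h control. They were fixed in 4% paraformaldehyde for 10 min, washed in PBS, stained with Hoechst 33258 for 5 min and washed again. Nuclei were viewed under fluorescence at 350 nm excitation and 460 nm emission.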

[16] = tested on: HeLa; assay: Induction of apoptosis in human HeLa cells assessed as apoptotic ratio at 10 uM after 12 hrs using annexin V/propidium iodide staining by flow cytometry (reference value: 2.3%); assay type: functional; summary of the method: as §2
[17] = tested on: HeLa; assay: Induction of apoptosis in human HeLa cells assessed as DNA fragmentation at 5 to 15 uM after 24 hrs by agarose gel electrophoresis analysis; assay type: functional, cell-based
Summary of the method: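 HeLa cells were exposed for 24 h at 5, 10 or 15 µM alongside untreated cells. Total cellular DNA was extracted and run on agarose gel electrophoresis to look for a nucleosome-sized ladder (~180–200 bp fragments).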

[18] = tested on: HeLa; assay: Induction of apoptosis in human HeLa cells assessed as DNA fragmentation at 10 uM after 12 to 24 hrs by TUNEL assay; assay type: functional, cell-based
Summary of the method: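 After 12 and 24 h at 10 µM, HeLa cells (untreated 24 h control) were fixed in 4% paraformaldehyde and permeabilized with 0.1% Triton X-100. Fragmented DNA 3′-ends were labeled with FITC-dUTP using a TUNEL kit. Cells were imaged by fluorescence microscopy at 488 nm excitation and 530 nm emission.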

[19] = tested on: HeLa; assay: Induction of apoptosis in human HeLa cells assessed as early apoptotic cells at 10 uM after 12 hrs using annexin V/propidium iodide staining by flow cytometry (reference value: 3.8%); assay type: functional; summary of the method: as §2
[20] = tested on: HeLa; assay: Induction of apoptosis in human HeLa cells assessed as activation of caspase 3/9 by spectrophotometry analysis; assay type: functional, cell-based; conditions: TDE = time-dependent effect
Summary of the method: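 Caspase-3 and caspase-9 activities in treated HeLa cells were measured spectrophotometrically at time points from 3 to 24 h and compared with untreated controls.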

[21] = tested on: HeLa; assay: Induction of apoptosis in human HeLa cells assessed as release of mitochondrial cytochrome c into cytosol at 5 to 10 uM after 12 hrs by fluorescence microscopic analysis; assay type: functional, cell-based

| SMILES | IC50 [1] [µM] | IC50 [2] [µM] | IC50 [3] [µM] | IC50 [4] [µM] | IC50 [5] [µM] | IC50 [6] [µM] | other results |
| --- | --- | --- | --- | --- | --- | --- | --- |
| CC(C)c1ccc2c(c1)CC[C@H]1[C@](C)(C(=O)N[C@H](Cc3ccccc3)C(=O)Nc3ccc(F)c(Cl)c3)CCC[C@]21C | 26.8 | 11.1 | 39.3 | 30.5 | 26.1 | 32.9 |  |
| CC(C)c1ccc2c(c1)CC[C@H]1[C@](C)(C(=O)N[C@H](Cc3ccccc3)C(=O)Nc3ccc(Br)cc3)CCC[C@]21C | 28.7 | 15.2 | 35.3 | 28.7 | 16.9 | 34.6 |  |
| CC(C)c1ccc2c(c1)CC[C@H]1[C@](C)(C(=O)N[C@H](Cc3ccccc3)C(=O)Nc3ccc(F)cc3)CCC[C@]21C | 22.8 | 10.8 | 27.4 | 20.1 | 21 | 27.1 |  |
| Cc1ccc(NC(=O)[C@@H](Cc2ccccc2)NC(=O)[C@]2(C)CCC[C@]3(C)c4ccc(C(C)C)cc4CC[C@@H]23)cc1C | 37 | 14.3 | 32.1 | 51.8 | 48.2 | 42.8 |  |
| O=c1[nH]cc(F)c(=O)[nH]1 [FLUOROURACIL] | 36 | 80.5 | 24.4 |  | 26.8 | 27 |  |
| CC(C)c1ccc2c(c1)CC[C@H]1[C@](C)(C(=O)N[C@H](Cc3ccccc3)C(=O)Nc3ccccc3)CCC[C@]21C | 28.2 | 18.9 | 30.3 | 27.4 | 16.7 | 27.7 |  |
| CC(C)c1ccc2c(c1)CC[C@H]1[C@](C)(C(=O)N[C@H](Cc3ccccc3)C(=O)Nc3cccc([N+](=O)[O-])c3)CCC[C@]21C | 32.8 | 12.8 | 27.4 | 20.1 | 27.1 | 25.3 |  |
| CC(C)c1ccc2c(c1)CC[C@H]1[C@](C)(C(=O)N[C@H](Cc3ccccc3)C(=O)Nc3cccc(F)c3)CCC[C@]21C | 26.1 | 13.9 | 34.8 | 33.9 | 27.4 | 23.9 |  |
| COc1cccc(NC(=O)[C@@H](Cc2ccccc2)NC(=O)[C@]2(C)CCC[C@]3(C)c4ccc(C(C)C)cc4CC[C@@H]23)c1 | 40.4 | 25.8 | 35.8 | 30.5 | 38.5 | 29.5 |  |
| COc1ccc(OC)c(NC(=O)[C@@H](Cc2ccccc2)NC(=O)[C@]2(C)CCC[C@]3(C)c4ccc(C(C)C)cc4CC[C@@H]23)c1 | 27.4 | 19.3 | 36.8 | 53.8 | 56.3 | 38.1 |  |
| CC(C)c1ccc2c(c1)CC[C@H]1[C@](C)(C(=O)N[C@H](Cc3ccccc3)C(=O)Nc3cccc(Cl)c3)CCC[C@]21C | 26.3 | 13.1 | 45.9 | 30.6 | 23.8 | 24.7 |  |
| CC(C)c1ccc2c(c1)CC[C@H]1[C@](C)(C(=O)N[C@H](Cc3ccccc3)C(=O)Nc3ccc(C(F)(F)F)cc3)CCC[C@]21C | 28.9 | 10.5 | 27.4 | 36.3 | 36.1 | 21.6 |  |
| CC(C)c1ccc2c(c1)CC[C@H]1[C@](C)(C(=O)N[C@H](Cc3ccccc3)C(=O)Nc3cccc(Br)c3)CCC[C@]21C | 33.3 | 25.1 | 44.1 | 38.8 | 19.9 | 22.9 |  |
| Cc1ccc(NC(=O)[C@@H](Cc2ccccc2)NC(=O)[C@]2(C)CCC[C@]3(C)c4ccc(C(C)C)cc4CC[C@@H]23)cc1Cl | 26.1 | 10.1 | 32.3 | 37.8 | 41.2 | 36.9 |  |
| COc1ccc(NC(=O)[C@@H](Cc2ccccc2)NC(=O)[C@]2(C)CCC[C@]3(C)c4ccc(C(C)C)cc4CC[C@@H]23)cc1 | 17.2 | 4.94 | 15.7 | 23.8 | 15.3 | 12.4 | Activity [7]: 9.4%; Activity [8]: 3.2%; Activity [9]: 12.6%; Activity [10]: 14.5%; Activity [11]: Active; Activity [12]: Active; Activity [13]: Dose-dependent effect; Activity [14]: Active; Activity [15]: Active; Activity [16]: 33.7%; Activity [17]: Active; Activity [18]: Active; Activity [19]: 19.2%; Activity [20]: tde; Activity [21]: Active |
| CC(C)c1ccc2c(c1)CC[C@H]1[C@](C)(C(=O)N[C@H](Cc3ccccc3)C(=O)Nc3ccccc3Cl)CCC[C@]21C | 15.2 | 10.3 | 25.5 | 13.5 | 15.8 | 25.3 |  |
| Cc1cccc(NC(=O)[C@@H](Cc2ccccc2)NC(=O)[C@]2(C)CCC[C@]3(C)c4ccc(C(C)C)cc4CC[C@@H]23)c1 | 32.4 | 18.2 | 32.5 | 29.8 | 34.6 | 26.9 |  |
| CC(C)c1ccc2c(c1)CC[C@H]1[C@](C)(C(=O)N[C@H](Cc3ccccc3)C(=O)Nc3ccc(Cl)c(Cl)c3)CCC[C@]21C | 27 | 28.8 | 40.9 | 33.1 | 44.7 | 20.4 |  |
| CC(C)c1ccc2c(c1)CC[C@H]1[C@](C)(C(=O)O)CCC[C@]21C [DEHYDROABIETIC ACID] | 80.5 | 29.4 | 35.2 | 75 | 34.7 | 76.8 |  |
| CC(C)c1ccc2c(c1)CC[C@H]1[C@](C)(C(=O)N[C@H](Cc3ccccc3)C(=O)Nc3ccc(Cl)cc3)CCC[C@]21C | 15.8 | 12.2 | 37.8 | 26.3 | 33.6 | 26.3 |  |
| CC(C)c1ccc2c(c1)CC[C@H]1[C@](C)(C(=O)N[C@H](Cc3ccccc3)C(=O)Nc3cc(Cl)ccc3Cl)CCC[C@]21C | 15.8 | 14.9 | 24.1 | 21.6 | 31 | 23.4 |  |
